These results are taken from ChEMBL document CHEMBL1133671, “Synthesis and SAR of new 5-phenyl-3-ureido-1,5-benzodiazepines as cholecystokinin-B receptor antagonists” (J Med Chem, 2000).

Some results are limits rather than exact numbers.

In test [1] the target is T1, Cholecystokinin receptor type A (Rattus norvegicus, UniProt P30551).
T1 sequence (P30551 whole entry): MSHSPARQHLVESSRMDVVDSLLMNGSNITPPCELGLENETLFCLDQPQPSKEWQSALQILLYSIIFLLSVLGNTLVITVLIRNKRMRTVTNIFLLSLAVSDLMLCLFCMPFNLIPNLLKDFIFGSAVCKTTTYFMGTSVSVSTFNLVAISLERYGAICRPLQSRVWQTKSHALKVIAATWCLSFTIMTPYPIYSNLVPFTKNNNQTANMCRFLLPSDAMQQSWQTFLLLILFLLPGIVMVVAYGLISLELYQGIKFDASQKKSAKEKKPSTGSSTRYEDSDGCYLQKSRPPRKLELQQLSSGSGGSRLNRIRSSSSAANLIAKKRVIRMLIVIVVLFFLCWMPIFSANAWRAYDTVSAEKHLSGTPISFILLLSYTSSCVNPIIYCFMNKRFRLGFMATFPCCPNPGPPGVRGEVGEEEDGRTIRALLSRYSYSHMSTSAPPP
Briefly: In vitro inhibition of binding of [3H]pCCK-8 against Cholecystokinin type A receptor of rat pancreatic membranes. In kind it is cell membranes, Membrane. A digest of the protocol:
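Radioligand displacement of [3H]CCK-8S from membranes: rat pancreas for the CCK-A receptor and guinea-pig cerebral cortex for the CCK-B receptor, using slightly modified published methods. Values are means of n experiments.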

The species named for a further test is Cavia porcellus. As to the kind of experiment: Selectivity factor between CCK-B and CCK-A receptors.

Regarding `O=C(Nc1ccc(Br)cc1)NC1C(=O)N(CC23C[C@H]4C[C@@H](C2)C[C@@H](C3)C4)c2ccccc2N(c2ccccc2)C1=O` (some centres not stated), the inhibitory constant (Ki) in test [1] was 3.47 µM. Also, the Ratio in the test filed under Cavia porcellus was found to be 2460.

In test [1], `CC(C)(C)CCN1C(=O)C(NC(=O)Nc2cccc(C#N)c2)C(=O)N(c2ccccc2)c2ccccc21` (configuration not stated) had a Ki of 0.0977 µM. The Ratio in the test listed under Cavia porcellus came to 151.

As to `CN(C)c1cccc(NC(=O)NC2C(=O)N(c3ccccc3)c3ccccc3N(C3[C@H]4C[C@@H]5C[C@@H](C[C@H]3C5)C4)C2=O)c1` (some centres not stated), the inhibitory constant (Ki) in test [1] was 0.141 µM. In addition, the Ratio in the test listed under Cavia porcellus worked out at 60.

Compound `O=C(Nc1cccc(Cl)c1)NC1C(=O)N(c2ccccc2)c2ccccc2N(C2CC3CCC2C3)C1=O` (configuration not stated) had an inhibition constant (Ki) in test [1] of 0.0479 µM. Besides, the Ratio in the test listed under Cavia porcellus is 28.

In turn, `CSc1cccc(NC(=O)NC2C(=O)N(CCC34C[C@H]5C[C@@H](C3)C[C@@H](C4)C5)c3ccccc3N(c3ccccc3)C2=O)c1` (some centres not stated) showed a Ki in test [1] of 0.251 µM. In addition, the Ratio in the test listed under Cavia porcellus is 4.

Take `CC(=O)Nc1cccc(NC(=O)NC2C(=O)N(CC34C[C@H]5C[C@@H](C3)C[C@@H](C4)C5)c3ccccc3N(c3ccccc3)C2=O)c1` (some centres not stated): in test [1], the Ki is 1.51 µM. Further, the Ratio in the test listed under Cavia porcellus came out at 591.

With `CN(C)c1cccc(NC(=O)NC2C(=O)N(c3ccccc3)c3ccccc3N(C3CC4CCC3C4)C2=O)c1` (configuration not stated), in test [1], the inhibition constant (Ki) is 0.0447 µM. Moreover, the Ratio in the test filed under Cavia porcellus turned out to be 40.

With `O=C(Nc1cccc(C2N=NN=N2)c1)NC1C(=O)N(c2ccccc2)c2ccccc2N(C2[C@H]3C[C@@H]4C[C@@H](C[C@H]2C4)C3)C1=O` (some centres not stated), the Ki in test [1] was 0.0977 µM. In addition, the Ratio in the test filed under Cavia porcellus was determined as 47.

For `CN(C)c1cccc(NC(=O)NC2C(=O)N(CCC34C[C@H]5C[C@@H](C3)C[C@@H](C4)C5)c3ccccc3N(c3ccccc3)C2=O)c1` (some centres not stated), the affinity in test [1], expressed as Ki, was 0.295 µM. Further, the Ratio in the test filed under Cavia porcellus was 22.

For the compound `O=Cc1cccc(NC(=O)NC2C(=O)N(CC34C[C@H]5C[C@@H](C3)C[C@@H](C4)C5)c3ccccc3N(c3ccccc3)C2=O)c1` (some centres not stated), in test [1], the affinity corresponds to a Ki of 1.12 µM. The Ratio in the test listed under Cavia porcellus turned out to be 1180.

In test [1], `CCOC(=O)c1cccc(NC(=O)NC2C(=O)N(CC34C[C@H]5C[C@@H](C3)C[C@@H](C4)C5)c3ccccc3N(c3ccccc3)C2=O)c1` (mixture of isomers) had a Ki of 0.813 µM. Besides, the Ratio in the test filed under Cavia porcellus is 275.

With `CN(C)c1cccc(NC(=O)NC2C(=O)N(CC34C[C@H]5C[C@@H](C3)C[C@@H](C4)C5)c3ccccc3N(c3ccccc3)C2=O)c1` (mixture of isomers), the Ki in test [1] is 0.447 µM. Besides, in the test listed under Cavia porcellus, the Ratio was found to be 398.

As to `CC(C)Cn1nnc(-c2cccc(NC(=O)NC3C(=O)N(CCC(C)(C)C)c4ccccc4N(c4ccccc4)C3=O)c2)n1` (racemic), the Ki in test [1] is 0.049 µM. The Ratio in the test listed under Cavia porcellus came to 20.

In turn, `O=C(Nc1ccccc1)NC1C(=O)N(CCC2CCCC2)c2ccccc2N(c2ccccc2F)C1=O` (racemic) showed a Ki in test [1] of 0.1 µM. The Ratio in the test filed under Cavia porcellus came out at 138.

Consider `O=C(Nc1cccc(C(=O)O)c1)NC1C(=O)N(CC23C[C@H]4C[C@@H](C2)C[C@@H](C3)C4)c2ccccc2N(c2ccccc2)C1=O` (mixture of isomers), for which, in test [1], the affinity corresponds to a Ki of 0.631 µM. Moreover, the Ratio in the test listed under Cavia porcellus stood at 646.

For the compound `CSc1cccc(NC(=O)NC2C(=O)N(CCC(C)C)c3ccccc3N(c3ccccc3F)C2=O)c1` (racemic), the affinity in test [1] corresponds to a Ki of 0.0363 µM. Besides, the Ratio in the test listed under Cavia porcellus is 110.

`O=C(Nc1cccc(Br)c1)NC1C(=O)N(CC23C[C@H]4C[C@@H](C2)C[C@@H](C3)C4)c2ccccc2N(c2ccccc2)C1=O` (mixture of isomers) showed a Ki in test [1] of 0.191 µM.

In the case of `CC(C)(C)CCN1C(=O)C(NC(=O)Nc2cccc(OC(F)(F)F)c2)C(=O)N(c2ccccc2)c2ccccc21` (racemic), the Ki in test [1] is 0.112 µM. Further, the Ratio in the test listed under Cavia porcellus amounted to 38.

In test [1], `O=C(Nc1ccccc1)NC1C(=O)N(c2ccccc2)c2ccccc2N(C2CC3CCC2C3)C1=O` (racemic) showed a Ki of 0.251 µM. In the test listed under Cavia porcellus, the Ratio worked out at 162.

Turning to `CSc1cccc(NC(=O)NC2C(=O)N(CCC(C)(C)C)c3ccccc3N(c3ccccc3)C2=O)c1` (racemic), in test [1], the Ki was 0.00741 µM. The Ratio in the test listed under Cavia porcellus came out at 15.

For `CCCCN1C(=O)C(NC(=O)Nc2ccccc2)C(=O)N(c2ccccc2)c2ccccc21` (racemic), in test [1], the affinity, expressed as Ki, was 0.55 µM. Also, the Ratio in the test listed under Cavia porcellus turned out to be 89.

In the case of `O=C(Nc1cccc([N+](=O)[O-])c1)NC1C(=O)N(CC23C[C@H]4C[C@@H](C2)C[C@@H](C3)C4)c2ccccc2N(c2ccccc2)C1=O` (mixture of isomers), in test [1], the Ki was 0.302 µM. In addition, the Ratio in the test filed under Cavia porcellus turned out to be 158.

The compound `CC(O)C(O)Nc1cccc(NC(=O)NC2C(=O)N(CC34C[C@H]5C[C@@H](C3)C[C@@H](C4)C5)c3ccccc3N(c3ccccc3)C2=O)c1` (mixture of isomers) [listing 1 of 2 here] had a Ki in test [1] of 0.631 µM.

Turning to `O=C(Nc1cccc(C2N=NN=N2)c1)NC1C(=O)N(CCC2CCCC2)c2ccccc2N(c2ccccc2F)C1=O` (racemic), the Ki in test [1] is 0.12 µM. Further, the Ratio in the test listed under Cavia porcellus was found to be 468.

The compound `O=C(Nc1ccccc1)NC1C(=O)N(CCc2ccccc2)c2ccccc2N(c2ccccc2)C1=O` (racemic) showed an inhibition constant (Ki) in test [1] of 0.269 µM. Besides, in the test listed under Cavia porcellus, the Ratio worked out at 32.

In the case of `CC(C)(C)CCN1C(=O)C(NC(=O)Nc2ccccc2)C(=O)N(c2ccccc2F)c2ccccc21` (racemic), the inhibition constant (Ki) in test [1] was 0.0708 µM. In addition, in the test filed under Cavia porcellus, the Ratio stood at 74.

`CSc1cccc(NC(=O)NC2C(=O)N(CCC(C)(C)C)c3ccccc3N(c3ccccc3F)C2=O)c1` (racemic) had a Ki in test [1] of 0.0117 µM. Besides, in the test listed under Cavia porcellus, the Ratio was 16.

On to `CN(C)c1cccc(NC(=O)NC2C(=O)N(CCC(C)(C)C)c3ccccc3N(c3ccccc3F)C2=O)c1` (racemic), for which the affinity in test [1] corresponds to a Ki of 0.0195 µM. Also, the Ratio in the test listed under Cavia porcellus was found to be 32.

For `CC(C)CC(C)N1C(=O)C(NC(=O)Nc2ccccc2)C(=O)N(c2ccccc2)c2ccccc21` (racemic), in test [1], the Ki is 0.115 µM. Moreover, in the test filed under Cavia porcellus, the Ratio turned out to be 55.

As for `O=C(Nc1ccccc1)NC1C(=O)N(CCC23C[C@H]4C[C@@H](C2)C[C@@H](C3)C4)c2ccccc2N(c2ccccc2)C1=O` (mixture of isomers), the Ki in test [1] was 0.219 µM. Further, in the test listed under Cavia porcellus, the Ratio was found to be 6.

Regarding `CC(C)CCN1C(=O)C(NC(=O)Nc2ccccc2)C(=O)N(c2ccccc2F)c2ccccc21` (racemic), affinity in test [1] was put at a Ki of 0.195 µM. In addition, the Ratio in the test listed under Cavia porcellus was found to be 25.

For the compound `CC(C)CCN1C(=O)C(NC(=O)Nc2cccc(N(C)C)c2)C(=O)N(c2ccccc2F)c2ccccc21` (racemic) [listing 1 of 2 here], affinity in test [1] was put at a Ki of 0.126 µM.

For the compound `O=C(Nc1ccccc1)NC1C(=O)N(CC2[C@H]3C[C@@H]4C[C@@H](C[C@H]2C4)C3)c2ccccc2N(c2ccccc2)C1=O` (mixture of isomers), the inhibition constant Ki in test [1] is 0.0832 µM. In addition, the Ratio in the test listed under Cavia porcellus was determined as 48.

In the case of `CC(C)C(C)CN1C(=O)C(NC(=O)Nc2ccccc2)C(=O)N(c2ccccc2)c2ccccc21` (racemic), in test [1], the Ki is 0.123 µM. For the same compound, in the test filed under Cavia porcellus, the Ratio turned out to be 110.

On to `CN(C)c1ccc(NC(=O)NC2C(=O)N(CCC3CCCC3)c3ccccc3N(c3ccccc3F)C2=O)cc1` (racemic), for which the inhibition constant (Ki) in test [1] was 0.661 µM. In addition, the Ratio in the test listed under Cavia porcellus was found to be 141.

In test [1], `CC(C)(C)CCN1C(=O)C(NC(=O)Nc2ccccc2)C(=O)N(c2ccccc2)c2ccccc21` (racemic) gave an inhibition constant Ki of 0.112 µM. The Ratio in the test listed under Cavia porcellus is 166.

In the case of `CN(C)c1cccc(NC(=O)NC2C(=O)N(CCC3CCCC3)c3ccccc3N(c3ccccc3F)C2=O)c1` (racemic), in test [1], the Ki was 0.0479 µM. Besides, the Ratio in the test listed under Cavia porcellus came to 71.

For `CC(C)CCN1C(=O)C(NC(=O)Nc2cccc(N(C)C)c2)C(=O)N(c2ccccc2F)c2ccccc21` (racemic) [listing 2 of 2 here], in the test listed under Cavia porcellus, the Ratio came to 501.

Take `CC(O)C(O)Nc1cccc(NC(=O)NC2C(=O)N(CC34C[C@H]5C[C@@H](C3)C[C@@H](C4)C5)c3ccccc3N(c3ccccc3)C2=O)c1` (mixture of isomers) [listing 2 of 2 here]: the Ratio in the test listed under Cavia porcellus turned out to be 575.

`O=C(O)CCCOc1ccc(NC(=O)NC2C(=O)N(CC34C[C@H]5C[C@@H](C3)C[C@@H](C4)C5)c3ccccc3N(c3ccccc3)C2=O)cc1` (single isomer, unassigned; (+)) showed an inhibitory constant (Ki) in test [1] of over 10 µM. Besides, the Ratio in the test listed under Cavia porcellus is over 2630.

`CC(O)C(O)Nc1cccc(NC(=O)NC2C(=O)N(CC34C[C@H]5C[C@@H](C3)C[C@@H](C4)C5)c3ccccc3N(c3ccccc3)C2=O)c1` (single isomer, unassigned; (+)) [listing 1 of 2 here] had a Ki in test [1] of 7.41 µM.

`CC(C)CCN1C(=O)C(NC(=O)Nc2cccc(N(C)C)c2)C(=O)N(c2ccccc2F)c2ccccc21` (single isomer, unassigned; (+)) [listing 1 of 2 here] had a Ki in test [1] of 0.2 µM.

With `CC(C)CCN1C(=O)C(NC(=O)Nc2cccc(N(C)C)c2)C(=O)N(c2ccccc2F)c2ccccc21` (single isomer, unassigned; (+)) [listing 2 of 2 here], in the test filed under Cavia porcellus, the Ratio was 933.

With `CC(O)C(O)Nc1cccc(NC(=O)NC2C(=O)N(CC34C[C@H]5C[C@@H](C3)C[C@@H](C4)C5)c3ccccc3N(c3ccccc3)C2=O)c1` (single isomer, unassigned; (+)) [listing 2 of 2 here], in the test listed under Cavia porcellus, the Ratio is 11000.

`O=C(Nc1ccccc1)NC1C(=O)N(CC23C[C@H]4C[C@@H](C2)C[C@@H](C3)C4)c2ccccc2N(c2ccccc2)C1=O` (single isomer, unassigned; (-)) gave a Ki in test [1] of 0.479 µM.

For `CC(C)CCN1C(=O)C(NC(=O)Nc2cccc(N(C)C)c2)C(=O)N(c2ccccc2F)c2ccccc21` (single isomer, unassigned; (-)) [listing 1 of 2 here], in test [1], the Ki is 0.0724 µM.

Take `CC(C)CCN1C(=O)C(NC(=O)Nc2cccc(N(C)C)c2)C(=O)N(c2ccccc2F)c2ccccc21` (single isomer, unassigned; (-)) [listing 2 of 2 here]: in the test filed under Cavia porcellus, the Ratio amounted to 39.
